Experimental findings from ChEMBL document CHEMBL2396524, “Design, synthesis and biological evaluation of enzymatically cleavable NSAIDs prodrugs derived from self-immolative dendritic scaffolds for the treatment of inflammatory diseases” (Bioorg Med Chem, 2013) are described below.

Series [1] relates to Mus musculus. The series is described as follows: Antiinflammatory activity in Kunming mouse assessed as inhibition of xylene-induced auricle tumefaction at 22.2 uM/kg, tid qd for 5 days relative to control. It counts as functional. The method, boiled down:
(§1)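 Male Kunming mice (18–22 g), 10 per group, with 0.9% NaCl as the blank group. Dosing was once daily for 5 days (table footnote); the methods say t.i.d. Drug was given at molar equivalence to naproxen. 1 h after the last dose, a 7 mm xylene-soaked filter was held on the right ear for 30 s. Mice were killed 30 min later and 7 mm ear discs punched. Inhibition % = (1 − a/b)×100.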

Series [2] is described as follows: Chemical stability of the compound in phosphate buffer at pH 2 assessed as compound remaining at 0.1 uM after 240 hrs by RP-HPLC analysis. In kind it is physicochemical. The conditions noted are these: read-out: Stability. An outline of the steps:
(§2)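 Conjugates at 0.1 µM were incubated at 37 °C in 20 mM phosphate buffer at pH 2.0, 7.0 or 8.0. Intact conjugate was measured by RP-HPLC: RP18 column, methanol/0.05 mol/l KH2PO4 pH 3.0 (60:40), 1.0 ml/min, UV 256 nm, 25 °C. Results are % remaining, mean ± SD.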

Series [3] is described as follows: Chemical stability of the compound in phosphate buffer at pH 2 assessed as compound remaining at 0.1 uM after 48 hrs by RP-HPLC analysis. In kind it is physicochemical. The settings on record: read-out: Stability. An outline of the steps: as §2
In series [4] the test system is Mus musculus. The series is described as follows: Gastrointestinal toxicity in Kunming mouse assessed as ulcer index at 200 mg/kg, po after 4 hrs. Also on record: dose 200 mg/kg, route oral. The settings on record: in vivo. It counts as organism-based. An outline of the steps: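 Kunming mice of either sex (18–22 g), 10 per group, were fasted 24 h. A 200 mg/kg oral dose was given as a suspension in 1% methylcellulose, and mice were killed after 4 h. Stomachs were fixed 30 min in 10% formaldehyde, opened along the greater curvature and lesion lengths measured under magnification. UI = summed lesion length (mm) per group divided by 10 animals.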

The nature of series [5]: Chemical stability of the compound in phosphate buffer at pH 8 assessed as compound remaining at 0.1 uM after 48 hrs by RP-HPLC analysis. It counts as physicochemical. The settings on record: read-out: Stability. An outline of the steps:
as §2

A further series has as its system HEK293. The series is described as follows: Cytotoxicity against HEK293 cells assessed as cell viability at 2 to 32 ug/ml after 24 hrs by MTT assay. It counts as cell-based. The conditions noted are these: human, hek293, 24 h. The method, boiled down: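 HEK293 cells were seeded at 2500/well and grown 24 h before compound exposure. The figure legend gives 24 h exposure; the methods give 48 h. MTT (5 mg/ml) was then added for 2.5 h at 37 °C. Formazan was dissolved in DMSO and read at 570 nm. Viability is % of control cells, mean ± SD, n = 3.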
A general note: Formazan colour is commonly taken as a measure of viable cells.

The nature of series [6]: Chemical stability of the compound in phosphate buffer at pH 7 assessed as compound remaining at 0.1 uM after 48 hrs by RP-HPLC analysis. In kind it is physicochemical. The settings on record: read-out: Stability. The method, boiled down:
as §2

A short description of series [7]: Chemical stability of the compound in phosphate buffer at pH 8 assessed as compound remaining at 0.1 uM after 240 hrs by RP-HPLC analysis. It counts as physicochemical. The settings on record: read-out: Stability. An outline of the steps:
as §2

Series [8] in a line: Chemical stability of the compound in phosphate buffer at pH 7 assessed as compound remaining at 0.1 uM after 240 hrs by RP-HPLC analysis. In kind it is physicochemical. The settings on record: read-out: Stability. An outline of the steps: as §2
Series [9] relates to Mus musculus. The series is described as follows: Antiinflammatory activity in Kunming mouse assessed as inhibition of xylene-induced auricle tumefaction at 25 uM/kg, tid qd for 5 days relative to control. In kind it is functional. An outline of the steps:
as §1

Regarding `COc1ccc2cc(C(C)C(=O)OCC(COC(=O)C(C)c3ccc4cc(OC)ccc4c3)(COC(=O)C(C)c3ccc4cc(OC)ccc4c3)NC(=O)CCC(=O)OCC(COC(=O)CCC(=O)NC(COC(=O)C(C)c3ccc4cc(OC)ccc4c3)(COC(=O)C(C)c3ccc4cc(OC)ccc4c3)COC(=O)C(C)c3ccc4cc(OC)ccc4c3)(COC(=O)CCC(=O)NC(COC(=O)C(C)c3ccc4cc(OC)ccc4c3)(COC(=O)C(C)c3ccc4cc(OC)ccc4c3)COC(=O)C(C)c3ccc4cc(OC)ccc4c3)NC(=O)OCc3ccccc3)ccc2c1` (centres undefined), in the series on Mus musculus [1], the “inhibition (INH)” value turned out to be 49.64%. Further, the figures for the remaining at 240 h, 0.1 µM in series [2], in series [7] and in series [8] were 89.9%, 79.4% and 98.4%, respectively. In addition, the remaining at 48 h, 0.1 µM in series [3] worked out at 97.2%; in series [5] it was 94.5%; in series [6], 99.1%. In addition, the UI with Mus musculus [4] is recorded as 5.94. Besides, in the series with HEK293, the Activity entry is on record as “Non-toxic”.

For `COc1ccc2cc(C(C)C(=O)NCCCCC(NC(=O)C(C)c3ccc4cc(OC)ccc4c3)C(=O)NCCCCC(NC(=O)C(CCCCNC(=O)C(C)c3ccc4cc(OC)ccc4c3)NC(=O)C(C)c3ccc4cc(OC)ccc4c3)C(=O)NCCCCC(NC(=O)C(CCCCNC(=O)C(CCCCNC(=O)C(C)c3ccc4cc(OC)ccc4c3)NC(=O)C(C)c3ccc4cc(OC)ccc4c3)NC(=O)C(CCCCNC(=O)C(C)c3ccc4cc(OC)ccc4c3)NC(=O)C(C)c3ccc4cc(OC)ccc4c3)C(=O)OCc3ccccc3)ccc2c1` (centres undefined), the remaining at 240 h, 0.1 µM was 93.1% in series [2], 89.4% in series [7] and 96.1% in [8]. Besides, the remaining at 48 h, 0.1 µM in series [3] worked out at 97.1%; in series [5] it was 91.2%; in series [6] it was 97.6%. The UI in the series with Mus musculus [4] came out at 6.21. Also, the Activity entry in the series with HEK293 is “Non-toxic”. In the series on Mus musculus [9], the “inhibition (INH)” value was determined as 48.18%.

As for `COc1ccc2cc(C(C)C(=O)OCCN(CCOC(=O)C(C)c3ccc4cc(OC)ccc4c3)CCC(=O)OCCN(CCOC(=O)CCN(CCOC(=O)C(C)c3ccc4cc(OC)ccc4c3)CCOC(=O)C(C)c3ccc4cc(OC)ccc4c3)CCC(=O)OCCN(CCOC(=O)CCN(CCOC(=O)CCN(CCOC(=O)C(C)c3ccc4cc(OC)ccc4c3)CCOC(=O)C(C)c3ccc4cc(OC)ccc4c3)CCOC(=O)CCN(CCOC(=O)C(C)c3ccc4cc(OC)ccc4c3)CCOC(=O)C(C)c3ccc4cc(OC)ccc4c3)CCC(=O)OCc3ccccc3)ccc2c1` (centres undefined), the remaining at 240 h, 0.1 µM was found to be 72.3% in series [2], 79.4% in [7] and 95.9% in series [8]. In addition, the remaining at 48 h, 0.1 µM amounted to 95.7% in [3], 97.3% in series [5] and 96.2% in series [6]. The UI with Mus musculus [4] was found to be 6.93. For the same molecule, the Activity entry in the series with HEK293 was “Non-toxic”. Further, in the series on Mus musculus [9], the “inhibition (INH)” value worked out at 39.62%.

For the molecule `COc1ccc2cc([C@H](C)C(=O)O)ccc2c1` [NAPROXEN], in the series on Mus musculus [4], the UI was determined as 8.26. Besides, in the series on HEK293, the Activity entry is “Non-toxic”.
